Measurements as given in ChEMBL document CHEMBL4725283, “Selective Peptidomimetic Inhibitors of NTMT1/2: Rational Design, Synthesis, Characterization, and Crystallographic Studies” (J Med Chem, 2020).

Legend:
[1] = species: Homo sapiens; assay: Selectivity for human NTMT2 over human PRDM9 at 100 uM
Summary of the method: (§1)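 Single-point panel screen against 41 PKMTs, PRMTs, DNMTs and NTMT1/2. Each compound was tested at 100 µM, in duplicate (n=2).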

[2] = species: Homo sapiens; assay: Selectivity for human NTMT1 over human EZH2 complex Y641F mutant at 100 uM
Summary of the method: (§2)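 Panel of 41 PKMTs, PRMTs, DNMTs and NTMT1/2, tested at 100 µM compound in duplicate (n=2).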

[3] = species: Homo sapiens; assay: Selectivity for human NTMT1 over human PRDMT1 at 100 uM; summary of the method: as §2
[4] = species: Homo sapiens; assay: Selectivity for human NTMT2 over human MLL4 complex at 100 uM; summary of the method: as §1
[5] = species: Homo sapiens; assay: Selectivity for human NTMT2 over human SUV39H at 100 uM; summary of the method: as §1
[6] = species: Homo sapiens; assay: Selectivity for human NTMT2 over human GLP at 100 uM; summary of the method: as §1
[7] = species: Homo sapiens; assay: Selectivity for human NTMT1 over human SET8 at 100 uM; summary of the method: as §2
[8] = species: Homo sapiens; assay: Selectivity for human NTMT1 over human SUV39H1 at 100 uM; summary of the method: as §1
[9] = species: Homo sapiens; assay: Selectivity for human NTMT1 over human PRDMT7 at 100 uM; summary of the method: as §2
[10] = species: Homo sapiens; assay: Selectivity for human NTMT2 over human NSD2 at 100 uM; summary of the method: as §1
[11] = species: Homo sapiens; assay: Selectivity for human NTMT1 over human SMYD1 at 100 uM; summary of the method: as §2
[12] = species: Homo sapiens; assay: Selectivity for human NTMT1 over human PRDMT4 at 100 uM; summary of the method: as §2
[13] = species: Homo sapiens; assay: Selectivity for human NTMT2 over human NSD3 at 100 uM; summary of the method: as §1
[14] = species: Homo sapiens; assay: Selectivity for human NTMT1 over human SMYD2 at 100 uM; summary of the method: as §2
[15] = species: Homo sapiens; assay: Selectivity for human NTMT1 over human MLL1 complex at 100 uM; summary of the method: as §2
[16] = species: Homo sapiens; assay: Selectivity for human NTMT2 over GST-tagged human METTL21A at 100 uM; summary of the method: as §1
[17] = species: Homo sapiens; assay: Selectivity for human NTMT1 over human PRDM9 at 100 uM; summary of the method: as §2
[18] = species: Homo sapiens; assay: Selectivity for human NTMT1 over human NSD1 at 100 uM; summary of the method: as §2
[19] = species: Homo sapiens; assay: Selectivity for human NTMT1 over human GLP at 100 uM; summary of the method: as §2
[20] = species: Homo sapiens; assay: Selectivity for human NTMT2 over human SMYD1 at 100 uM; summary of the method: as §1
[21] = species: Homo sapiens; assay: Selectivity for human NTMT1 over GST-tagged human METTL21A at 100 uM; summary of the method: as §2
[22] = species: Homo sapiens; assay: Selectivity for human NTMT2 over human PRDMT5 at 100 uM; summary of the method: as §1
[23] = species: Homo sapiens; assay: Selectivity for human NTMT1 over human EZH2 complex at 100 uM; summary of the method: as §2
[24] = species: Homo sapiens; assay: Selectivity for human NTMT2 over human PRDMT5/MEP50 complex at 100 uM; summary of the method: as §1
[25] = species: Homo sapiens; assay: Selectivity for human NTMT1 over human DNMT3b at 100 uM; summary of the method: as §2
[26] = species: Homo sapiens; assay: Selectivity for human NTMT1 over human PRDMT3 at 100 uM; summary of the method: as §2
[27] = target: T1, Histone-lysine N-methyltransferase EHMT2 (Homo sapiens, UniProt Q96KQ7); assay: Inhibition of human His-tagged G9a (913 to 1193 residues) expressed in Escherichia coli BL21-CodonPlus(DE3)-RIL using H3-21 peptide as substrate preincubated for 10 mins in presence of SAM followed by substrate addition by fluorescence assay
T1 sequence (Q96KQ7 whole entry): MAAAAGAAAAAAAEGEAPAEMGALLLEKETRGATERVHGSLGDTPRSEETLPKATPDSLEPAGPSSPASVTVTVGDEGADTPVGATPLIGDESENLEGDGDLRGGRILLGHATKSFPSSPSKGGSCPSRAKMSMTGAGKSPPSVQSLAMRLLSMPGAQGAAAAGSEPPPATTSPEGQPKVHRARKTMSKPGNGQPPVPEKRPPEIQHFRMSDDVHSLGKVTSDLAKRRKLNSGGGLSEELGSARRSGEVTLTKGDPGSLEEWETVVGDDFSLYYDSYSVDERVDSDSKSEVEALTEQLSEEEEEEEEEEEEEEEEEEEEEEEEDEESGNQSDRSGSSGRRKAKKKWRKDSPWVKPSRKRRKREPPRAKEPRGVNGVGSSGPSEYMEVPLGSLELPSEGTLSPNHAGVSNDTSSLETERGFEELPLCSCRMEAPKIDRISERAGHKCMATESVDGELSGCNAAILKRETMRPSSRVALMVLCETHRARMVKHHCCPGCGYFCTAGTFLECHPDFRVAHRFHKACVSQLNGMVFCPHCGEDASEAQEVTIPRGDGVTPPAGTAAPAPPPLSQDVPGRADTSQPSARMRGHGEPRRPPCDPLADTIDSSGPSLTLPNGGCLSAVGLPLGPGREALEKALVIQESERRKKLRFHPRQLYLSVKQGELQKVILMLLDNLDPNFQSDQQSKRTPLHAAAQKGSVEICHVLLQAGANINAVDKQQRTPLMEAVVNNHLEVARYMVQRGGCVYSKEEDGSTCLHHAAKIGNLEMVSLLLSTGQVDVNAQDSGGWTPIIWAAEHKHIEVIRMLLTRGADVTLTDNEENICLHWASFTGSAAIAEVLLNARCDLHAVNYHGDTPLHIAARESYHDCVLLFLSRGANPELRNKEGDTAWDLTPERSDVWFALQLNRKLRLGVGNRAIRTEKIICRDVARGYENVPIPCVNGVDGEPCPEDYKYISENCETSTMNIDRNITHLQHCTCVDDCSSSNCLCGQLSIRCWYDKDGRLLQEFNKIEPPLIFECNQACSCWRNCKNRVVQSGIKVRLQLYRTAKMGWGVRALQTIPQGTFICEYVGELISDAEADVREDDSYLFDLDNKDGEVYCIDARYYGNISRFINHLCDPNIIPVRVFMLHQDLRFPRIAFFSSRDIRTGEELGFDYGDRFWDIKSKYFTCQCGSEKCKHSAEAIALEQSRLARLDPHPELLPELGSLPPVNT

[28] = target: T2, N-terminal Xaa-Pro-Lys N-methyltransferase 1 (Homo sapiens, UniProt Q9BV86); assay: Binding affinity to recombinant human full-length His6-tagged NTMT1 (1 to 222 residues) by ITC assay
T2 sequence (Q9BV86 whole entry): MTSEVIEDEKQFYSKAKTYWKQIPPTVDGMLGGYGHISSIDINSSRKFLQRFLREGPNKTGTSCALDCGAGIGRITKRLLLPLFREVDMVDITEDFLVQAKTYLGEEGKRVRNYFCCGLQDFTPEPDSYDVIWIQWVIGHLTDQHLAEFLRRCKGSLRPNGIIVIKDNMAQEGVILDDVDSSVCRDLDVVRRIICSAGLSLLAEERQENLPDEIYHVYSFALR
Summary of the method: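 ITC at 25 °C. Purified protein (NTMT1 for line 1, NTMT2 for line 2) in 20 mM Tris-HCl pH 7.5, 150 mM NaCl, 0.5 mM TCEP at 30–50 µM final. Compound at 0.5–1 mM in the same buffer, titrated in as 26 injections of 10 µl, 180 s apart, reference power 15 µcal/sec.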

[29] = species: Homo sapiens; assay: Selectivity for human NTMT2 over human ASH1L at 100 uM; summary of the method: as §1

With `N=C(N)NCCC[C@H](NC(=O)[C@H](CCCCN)NC(=O)[C@@H]1CCCN1C(=O)Cc1ccc(O)cc1)C(N)=O` the Selectivity ratio [1] was > 100, the Selectivity ratio [2] was > 100 and the Selectivity ratio [3] was > 100. The Selectivity ratio [4] was > 100, the Selectivity ratio [5] was > 100 and the Selectivity ratio [6] was > 100. For the same molecule, the Selectivity ratio [7] was > 100, the Selectivity ratio [8] was > 100 and the Selectivity ratio [9] was > 100. For the same molecule, the Selectivity ratio [10] was > 100, the Selectivity ratio [11] was > 100 and the Selectivity ratio [12] was > 100. The Selectivity ratio [13] was > 100, the Selectivity ratio [14] was > 100 and the Selectivity ratio [15] was > 100. The Selectivity ratio [16] was > 100, the Selectivity ratio [17] was > 100 and the Selectivity ratio [18] was > 100. The Selectivity ratio [19] was > 100, the Selectivity ratio [20] was > 100 and the Selectivity ratio [21] was > 100. For the same molecule, the Selectivity ratio [22] was > 100, the Selectivity ratio [23] was > 100 and the Selectivity ratio [24] was > 100. The Selectivity ratio [25] was > 100, the Selectivity ratio [26] was > 100 and the IC50 [27] was > 100 µM. The Kd [28] was 3 µM and the Selectivity ratio [29] was > 100.
